# From ChEMBL document CHEMBL4842317, “Discovery of novel 3-hydroxyandrosta-5,7-Diene-17-Carboxylic acid derivatives as anti-inflammatory bowel diseases (IBD) agents” (Eur J Med Chem, 2021)
# The source made the active and inactive calls. The calls are words filed in the database; no cut-off is given here.
# Columns and labels:
# [1] = tested on: RAW264.7; assay: Antiinflammatory activity against mouse RAW264.7 cells assessed as inhibition of LPS-induced NO production measured after 24 hrs by Griess assay; format: functional, cell-based; details: RAW264.7, 24 h
# In short: (§1)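 RAW 264.7 cells (1 × 10^5 cells/mL) are cultured 24 h, stimulated with LPS (100 ng/mL final), and treated with compounds from 100 μM downward for 24 h in DMEM with 10% FBS. Medium nitrite is measured by Griess reaction (sulfanilamide, naphthylethylenediamine, phosphoric acid, 10 min, room temperature, dark). Mean + SD from three independent experiments.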
# [2] = tested on: RAW264.7; assay: Cytotoxicity against mouse RAW264.7 cells assessed as reduction in cell viability at 3 to 100 uM incubated for 24 hrs in presence of LPS by MTT assay; format: cell-based; details: raw264.7, 24 h, dose 3-100 µM
# In short: (§2)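 RAW 264.7 cells are seeded at 1.0 × 10^4 per well and incubated overnight. Compounds are added at concentrations from 100 μM downward, with or without LPS (100 ng/mL), for 24 h. MTT (0.5 mg/mL) is added for 4 h and the formazan is dissolved in DMSO for the read-out.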
# [3] = tested on: RAW264.7; assay: Cytotoxicity against mouse RAW264.7 cells assessed as reduction in cell viability at 3 to 100 uM incubated for 24 hrs by MTT assay; format: cell-based; details: raw264.7, 24 h, dose 3-100 µM; in short: as §2
# [4] = tested on: RAW264.7; assay: Antiinflammatory activity against mouse RAW264.7 cells assessed as inhibition of LPS-induced NO production at 20 uM after 24 hrs by Griess assay; format: functional; in short: as §1
# [5] = tested on: RAW264.7; assay: Antiinflammatory activity against mouse RAW264.7 cells assessed as decrease in LPS-induced NF-kappB mRNA expression at 20 uM in presence of LPS by qRT-PCR analysis; format: functional, cell-based
# In short: (§3)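 RAW 264.7 cells are grown 12 h in six-well plates, then exposed to LPS (100 ng/ml) plus compound for 8 h. Reverse transcription is followed by SYBR Green qPCR with GAPDH as internal control. Relative expression is calculated by 2^-ΔΔCT versus the untreated control. Mean + SD from three independent experiments.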
# [6] = tested on: RAW264.7; assay: Antiinflammatory activity against mouse RAW264.7 cells assessed as inhibition of LPS-induced iNOS mRNA expression at 20 uM incubated for 8 hrs in presence of LPS by qRT-PCR analysis; format: functional, cell-based; in short: as §3
# [7] = tested on: RAW264.7; assay: Antiinflammatory activity against mouse RAW264.7 cells assessed as inhibition of LPS-induced COX2 mRNA expression at 20 uM incubated for 8 hrs in presence of LPS by qRT-PCR analysis; format: functional, cell-based; in short: as §3
# [8] = tested on: RAW264.7; assay: Antiinflammatory activity against mouse RAW264.7 cells assessed as decrease in LPS-induced IL-6 mRNA expression at 20 uM in presence of LPS by qRT-PCR analysis; format: functional, cell-based; in short: as §3
# [9] = tested on: RAW264.7; assay: Antiinflammatory activity against mouse RAW264.7 cells assessed as decrease in LPS-induced IL-1beta mRNA expression at 20 uM in presence of LPS by qRT-PCR analysis; format: functional, cell-based; in short: as §3
# [10] = tested on: RAW264.7; assay: Antiinflammatory activity against mouse RAW264.7 cells assessed as inhibition of LPS-induced MCP-1 mRNA expression at 20 uM in presence of LPS by qRT-PCR analysis; format: functional, cell-based; in short: as §3
# [11] = tested on: RAW264.7; assay: Antiinflammatory activity against mouse RAW264.7 cells assessed as decrease in LPS-induced TNF-alpha mRNA expression at 20 uM in presence of LPS by qRT-PCR analysis; format: functional, cell-based; in short: as §3
# [12] = tested on: Mus musculus; assay: Antiinflammatory activity against DSS-induced colitis C57BL/6 mouse model assessed as dispersed CD86-positive cells in colon at 20 mg/kg, ip administered for 7 days by hematoxylin and eosin staining based microscopic analysis; format: functional, organism-based; details: time 7.0 day
# In short: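 DSS colitis (3.5% DSS, male C57BL/6 mice, n=5 per group) with 7-day intraperitoneal dosing in saline/castor oil/ethanol/DMSO vehicle. Colons are fixed in formalin, paraffin-embedded and stained with H&E (viewed at 200X). Separately, sections undergo CD86 immunohistochemistry (citrate antigen retrieval, 3% H2O2 block, 1:200 primary and HRP secondary, hematoxylin counterstain) viewed at 400X.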
# [13] = tested on: Mus musculus; assay: Antiinflammatory activity against DSS-induced colitis C57BL/6 mouse model assessed as reduction in scores of stool consistency and bleeding at 20 mg/kg, ip administered for 7 days by immunohistochemistry analysis; format: functional, organism-based; details: time 7.0 day
SMILES,IC50 [1],Activity [2],Activity [3],inhibition at 20 µM [4],Activity [5],Activity [6],Activity [7],Activity [8],Activity [9],Activity [10],Activity [11],Activity [12],Activity [13]
COC(=O)[C@H]1CC[C@H]2C3=CC=C4C[C@@H](O)CC[C@]4(C)[C@H]3CC[C@]12C,> 20 µM,Non-Toxic,Non-Toxic,21.8%,,,,,,,,,
C[C@]12CC[C@H]3[C@@H](CC=C4C[C@@H](O)CC[C@@]43C)[C@@H]1CC[C@@H]2C(=O)NCCCn1ccnc1,> 20 µM,Non-Toxic,Non-Toxic,50.4%,,,,,,,,,
CC(C)NC(=O)[C@H]1CC[C@H]2[C@@H]3CC=C4C[C@@H](O)CC[C@]4(C)[C@H]3CC[C@]12C,> 20 µM,Non-Toxic,Non-Toxic,7.84%,,,,,,,,,
C[C@]12CC[C@H]3[C@@H](CC=C4C[C@@H](O)CC[C@@]43C)[C@@H]1CC[C@@H]2C(=O)NC1CCCCC1,> 20 µM,Non-Toxic,Non-Toxic,47.8%,,,,,,,,,
C[C@]12CC[C@H]3[C@@H](CC=C4C[C@@H](O)CC[C@@]43C)[C@@H]1CC[C@@H]2C(=O)Nc1n[nH]cc1C#N,> 20 µM,Non-Toxic,Non-Toxic,24.9%,,,,,,,,,
CCC[C@](C)(O)[C@H]1CC[C@H]2C3=CC=C4C[C@@H](O)CC[C@]4(C)[C@H]3CC[C@@]21C,> 20 µM,Non-Toxic,Non-Toxic,55.3%,,,,,,,,,
Cc1ccn(C(=O)[C@H]2CC[C@H]3[C@@H]4CC=C5C[C@@H](O)CC[C@]5(C)[C@H]4CC[C@]23C)n1,> 20 µM,Non-Toxic,Non-Toxic,35.8%,,,,,,,,,
C[C@]12CC[C@H]3[C@@H](CC=C4C[C@@H](O)CC[C@@]43C)[C@@H]1CC[C@@H]2C(=O)NC1CC1,> 20 µM,Non-Toxic,Non-Toxic,40.5%,,,,,,,,,
CCN(CC)C(=O)[C@H]1CC[C@H]2[C@@H]3CC=C4C[C@@H](O)CC[C@]4(C)[C@H]3CC[C@]12C,> 20 µM,Non-Toxic,Non-Toxic,25.5%,,,,,,,,,
CC(C)(O)CNC(=O)[C@H]1CC[C@H]2[C@@H]3CC=C4C[C@@H](O)CC[C@]4(C)[C@H]3CC[C@]12C,> 20 µM,Non-Toxic,Non-Toxic,38.8%,,,,,,,,,
CCCC[C@](C)(O)[C@H]1CC[C@H]2C3=CC=C4C[C@@H](O)CC[C@]4(C)[C@H]3CC[C@@]21C,> 20 µM,Non-Toxic,Non-Toxic,28.8%,,,,,,,,,
C[C@]12CC[C@H]3[C@@H](CC=C4C[C@@H](O)CC[C@@]43C)[C@@H]1CC[C@@H]2C(=O)N1CCCCC1,> 20 µM,Non-Toxic,Non-Toxic,37.4%,,,,,,,,,
CCCCOC(=O)[C@H]1CC[C@H]2C3=CC=C4C[C@@H](O)CC[C@]4(C)[C@H]3CC[C@]12C,> 20 µM,Non-Toxic,Non-Toxic,37.8%,,,,,,,,,
CCOC(=O)[C@H]1CC[C@H]2C3=CC=C4C[C@@H](O)CC[C@]4(C)[C@H]3CC[C@]12C,> 20 µM,Non-Toxic,Non-Toxic,11.3%,,,,,,,,,

# Further lines, with some results ahead:
IC50 [1],SMILES,Activity [2],Activity [3],inhibition at 20 µM [4],Activity [5],Activity [6],Activity [7],Activity [8],Activity [9],Activity [10],Activity [11],Activity [12],Activity [13]
> 20 µM,C[C@]12CC[C@H]3[C@@H](CC=C4C[C@@H](O)CC[C@@]43C)[C@@H]1CC[C@@H]2C(=O)NCCO,Non-Toxic,Non-Toxic,41.1%,,,,,,,,,
> 20 µM,C[C@]12CC[C@H]3[C@@H](CC=C4C[C@@H](O)CC[C@@]43C)[C@@H]1CC[C@@H]2C(=O)NCCN1CCOCC1,Non-Toxic,Non-Toxic,36.4%,,,,,,,,,
9.02 µM,CCCOC(=O)[C@H]1CC[C@H]2C3=CC=C4C[C@@H](O)CC[C@]4(C)[C@H]3CC[C@]12C,Non-Toxic,Non-Toxic,89.4%,Active,Active,Active,Active,Active,Active,Active,,
31.3 µM,C[C@]12CC[C@H]3[C@@H](CC=C4C[C@@H](O)CC[C@@]43C)[C@@H]1CC[C@@H]2C(=O)NCCN1CCCC1,Non-Toxic,Non-Toxic,50.4%,,,,,,,,,
> 20 µM,CC(=O)NCCNC(=O)[C@H]1CC[C@H]2[C@@H]3CC=C4C[C@@H](O)CC[C@]4(C)[C@H]3CC[C@]12C,Non-Toxic,Non-Toxic,16.1%,,,,,,,,,
> 20 µM,C[C@]12CC[C@H]3[C@@H](CC=C4C[C@@H](O)CC[C@@]43C)[C@@H]1CC[C@@H]2C(=O)NCCc1ccccc1,Non-Toxic,Non-Toxic,45.4%,,,,,,,,,
11.3 µM,CC(C)CCNC(=O)[C@H]1CC[C@H]2[C@@H]3CC=C4C[C@@H](O)CC[C@]4(C)[C@H]3CC[C@]12C,Non-Toxic,Non-Toxic,59.2%,,,,,,,,,
14.8 µM,C[C@@H]1C[C@H]2[C@@H]3CCC4=CC(=O)C=C[C@]4(C)[C@@]3(F)[C@@H](O)C[C@]2(C)[C@@]1(O)C(=O)CO [DEXAMETHASONE],,,93.6%,,,,,,,Active,Active,Active
> 20 µM,CCCCNC(=O)[C@H]1CC[C@H]2[C@@H]3CC=C4C[C@@H](O)CC[C@]4(C)[C@H]3CC[C@]12C,Non-Toxic,Non-Toxic,44.4%,,,,,,,,,
15.6 µM,CCCNC(=O)[C@H]1CC[C@H]2[C@@H]3CC=C4C[C@@H](O)CC[C@]4(C)[C@H]3CC[C@]12C,Non-Toxic,Non-Toxic,72.8%,Active,inactive,Active,inactive,inactive,Active,inactive,,
21.2 µM,C[C@]12CC[C@H]3[C@@H](CC=C4C[C@@H](O)CC[C@@]43C)[C@@H]1CC[C@@H]2C(=O)NCCc1cccs1,Non-Toxic,Non-Toxic,55.6%,,,,,,,,,
27 µM,CC[C@](C)(O)[C@H]1CC[C@H]2C3=CC=C4C[C@@H](O)CC[C@]4(C)[C@H]3CC[C@@]21C,Non-Toxic,Non-Toxic,52.5%,,,,,,,,,
